{
  "source": "ChEMBL document CHEMBL1158834",
  "about": "“Cytotoxic clerodane diterpenoids from Casearia membranacea” (2005)",
  "format_in_all_cases": "functional",
  "key": {"KB": {"test_system": "KB", "assay": "Cytotoxicity against human KB cells after 3 days by methylene blue staining", "conditions": "72 h, read-out: ED50 (the source's name)", "how_it_was_run": "(§1)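 Cells grown in RPMI-1640 at 37 °C, 5% CO2, seeded at 2880 cells/well for 3 h, then given sample (prepared at 1, 10, 40 and 100 µg/mL) for 3 days at 37 °C. Fixed in 10% formaldehyde/0.9% saline, stained with 1% methylene blue in 0.01 M borate, eluted with EtOH/0.1 M HCl, A650 read. ED50 is the concentration halving absorbance versus untreated cells.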"}, "[1]": {"assay": "Cytotoxicity against human medulloblastoma cells after 3 days by methylene blue staining", "conditions": "Medulloblastoma cell, 72 h, read-out: ED50 (the source's name)", "how_it_was_run": "as §1"}, "DLD-1": {"test_system": "DLD-1", "assay": "Cytotoxicity against human DLD1 cells after 3 days by methylene blue staining", "conditions": "DLD-1, 72 h, read-out: ED50 (the source's name)", "how_it_was_run": "as §1"}},
  "data": [
    {"smiles": "C=CC(=C)CC[C@]1(C)[C@H]2C[C@H](OC(=O)C(C)CC)C=C3[C@H](OC(C)=O)O[C@H](OC(C)=O)[C@@]32[C@H](O)C[C@@H]1C", "note": "(relative stereo)", "values": [
      {"measurement": "EC50", "setting": "KB", "result": 3.6, "unit": "µg/mL"},
      {"measurement": "EC50", "setting": "[1]", "result": 1.93, "unit": "µg/mL"},
      {"measurement": "EC50", "setting": "DLD-1", "result": 1.18, "unit": "µg/mL"}
    ]},
    {"smiles": "C=CC(=C)CC[C@]1(C)[C@H]2C[C@H](OC(=O)C(C)CC)C=C3[C@H](OC(=O)CCC)O[C@H](OC(C)=O)[C@@]32[C@H](O)[C@H](OC(C)=O)[C@@H]1C", "note": "(stereo partly drawn) [CASEAMEMBRIN D]", "values": [
      {"measurement": "EC50", "setting": "KB", "result": 5.57, "unit": "µg/mL"},
      {"measurement": "EC50", "setting": "[1]", "result": 2.42, "unit": "µg/mL"},
      {"measurement": "EC50", "setting": "DLD-1", "result": 1.81, "unit": "µg/mL"}
    ]},
    {"smiles": "C=CC(=C)CC[C@]1(C)[C@H]2C[C@H](OC(=O)C(C)CC)C=C3[C@H](OC(C)=O)O[C@H](OC(C)=O)[C@@]32[C@H](OC(=O)CCC)C[C@@H]1C", "note": "(stereo partly drawn) [CASEAMEMBRIN M]", "values": [
      {"measurement": "EC50", "setting": "KB", "result": 18.4, "unit": "µg/mL"},
      {"measurement": "EC50", "setting": "[1]", "result": 14.4, "unit": "µg/mL"},
      {"measurement": "EC50", "setting": "DLD-1", "result": 14.2, "unit": "µg/mL"}
    ]},
    {"smiles": "C=CC(=C)CC[C@]1(C)[C@H]2C[C@H](OC(=O)CCC)C=C3[C@H](OC(C)=O)O[C@H](OC(C)=O)[C@@]32[C@H](O)[C@H](OC(C)=O)[C@@H]1C", "note": "[CASEAMEMBRIN N]", "values": [
      {"measurement": "EC50", "setting": "KB", "result": 8.94, "unit": "µg/mL"},
      {"measurement": "EC50", "setting": "[1]", "result": 3.27, "unit": "µg/mL"},
      {"measurement": "EC50", "setting": "DLD-1", "result": 4.37, "unit": "µg/mL"}
    ]},
    {"smiles": "C=CC(=C)CC[C@]1(C)[C@H]2C[C@H](OC(=O)CC(C)C)C=C3[C@H](OC(C)=O)O[C@H](OC(C)=O)[C@@]32[C@H](O)[C@H](OC(C)=O)[C@@H]1C", "note": "[CASEAMEMBRIN O]", "values": [
      {"measurement": "EC50", "setting": "KB", "result": 6.94, "unit": "µg/mL"},
      {"measurement": "EC50", "setting": "[1]", "result": 1.94, "unit": "µg/mL"},
      {"measurement": "EC50", "setting": "DLD-1", "result": 2.54, "unit": "µg/mL"}
    ]},
    {"smiles": "CO[C@@]12[C@H](COC(N)=O)C3=C(C(=O)C(C)=C(N)C3=O)N1C[C@@H]1N[C@@H]12", "note": "[MITOMYCIN]", "values": [
      {"measurement": "EC50", "setting": "KB", "result": 0.13, "unit": "µg/mL"},
      {"measurement": "EC50", "setting": "[1]", "result": 0.1, "unit": "µg/mL"},
      {"measurement": "EC50", "setting": "DLD-1", "result": 0.1, "unit": "µg/mL"}
    ]}
  ]
}
